Shown are actives, neighbours in structure and some others; about 3.1% of the full set was active somewhere.
KCNK3 block – human KCNK3 channel inhibitors, primary screen, CHO cells, FluxOR thallium flux, B-score. B-score at 10 µM. FluxOR fluorescence; active compounds read low. 340,000 tested, 0.84% active;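 active = B-score under library mean minus 4 SD, starting fluorescence ratio at most library mean plus 5 SD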;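 note: more negative B-score means stronger inhibition of thallium flux through KCNK3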
KCNK9 block – KCNK9 potassium channel inhibitors, primary screen, HEK293 cells, thallium flux. FluxOR thallium flux fluorescence; active compounds read low. B-score at 10 µM. 310,000 tested, 1.2% active;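 active = ratio B-score over 3 SD below the library mean, with starting fluorescence within 5 SD of its mean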;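 note: negative B-score means less thallium flux so channel inhibition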
Target sequence (Q9NPC2 whole entry, looked up): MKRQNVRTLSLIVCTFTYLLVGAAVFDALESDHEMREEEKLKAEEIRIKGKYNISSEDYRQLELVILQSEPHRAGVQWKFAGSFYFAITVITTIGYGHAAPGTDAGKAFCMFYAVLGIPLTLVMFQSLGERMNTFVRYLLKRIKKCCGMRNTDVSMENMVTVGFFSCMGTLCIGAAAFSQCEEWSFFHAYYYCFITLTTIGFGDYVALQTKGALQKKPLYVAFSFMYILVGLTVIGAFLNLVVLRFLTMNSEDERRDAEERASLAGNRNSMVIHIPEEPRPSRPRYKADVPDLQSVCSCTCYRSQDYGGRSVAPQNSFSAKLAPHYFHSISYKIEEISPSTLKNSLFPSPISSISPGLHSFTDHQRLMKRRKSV
hERG rescue – hERG rescue from dofetilide block, primary screen, cell-based, CHO-hERG, FluxOR thallium flux, dofetilide IC70; Voltage-gated inwardly rectifying potassium channel KCNH2 (Homo sapiens), Q12809; dofetilide IC70 present; activation (rescue from dofetilide block), less the hit threshold, % at 10 µM; 310,000 tested, 0.51% active;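 active = activation above the mean of controls blocked by dofetilide plus 5 SD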;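 note: thallium influx through hERG after potassium depolarization seen as dye fluorescence rise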
KCNQ1 act – potentiators or activators of KCNQ1 channel, primary screen, cell-based, thallium flux, high-throughput. Potassium voltage-gated channel subfamily KQT member 1 (Homo sapiens), P51787. CHO-K1 KCNQ1, thallium flux FluxOR fluorescence; active compounds read high. B-score at 10 µM. 310,000 tested, 0.35% active;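 active = fluorescence ratio B-score, a plate-corrected score, at least three library SD, with initial intensity B-score within 5 SD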
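Medium – assay buffer, equal DMSO in all wells · Material – CHO-K1 cell line with stable KCNQ1 potassium channel expression · Signal – kinetic FluxOR thallium fluorescence, 10-s 1-Hz baseline, 110-s post-stimulus read · Compound – single concentration per compound, DMSO matched to controls · Schedule – 37 °C overnight plating, 90-min dark dye load, 20-min compound pretreatment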
KCNQ1 inh – inhibitors of human KCNQ1 channel, primary screen, cell-based, thallium flux, high-throughput. Potassium voltage-gated channel subfamily KQT member 1 (Homo sapiens), P51787. CHO-K1 KCNQ1, FluxOR thallium flux fluorescence; active compounds read high. B-score at 10 µM. 310,000 tested, 1.3% active;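 active = compounds whose thallium flux B-score, printed positive for inhibition, exceeds three library SD while starting fluorescence stays within three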;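 note: channel opened by potassium depolarization with thallium stimulus after 20 min compound exposure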
KCNK9 inh conf – KCNK9 potassium channel inhibitors, confirmation, HEK293 cells, thallium flux, duplicate; inhibition, % at 10 µM; 4,900 tested, 43% active; FluxOR thallium flux fluorescence; AID 492992, 2010; shares compounds with KCNK9 block;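 active = thallium signal inhibited by more than 5 SD of the compound-free buffer control wells, on both duplicate plates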;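 note: 0% = assay buffer control wells without compound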
Kir21 sel – mouse Kir2.1 channel inhibition, confirmation, selectivity assay for KCNK9 modulator project, cell-based, HEK293, thallium flux | shares compounds with KCNK9 block | Kir2.1 cells, FluxOR thallium flux fluorescence | inhibition, % at 10 µM | 4,900 tested, 4% active | AID 492993, 2010;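 active = thallium signal drop more than 5 SD beyond the mean of the no-compound control wells, seen in both duplicate plates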;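 note: signal is fluorescence rise after thallium addition divided by baseline fluorescence; plate controls were assay buffer only for no effect and full block by chlorpromazine control for full effect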
KCNK9 uninduced – thallium flux in non-induced HEK293 cells, confirmation, counter-screen for KCNK9 inhibitor project, cell-based, second counter screen, non-induced KCNK9-HEK293; shares compounds with KCNK9 block; 4,900 tested, 40% active; inhibition, % at 10 µM; FluxOR thallium flux;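 active = thallium signal drop beyond 5 SD of the untreated control mean, on both duplicate plates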;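 note: plate controls were buffer only IC0 wells for no effect and SID17386958 at its maximal inhibitory level for full effect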
The depositor's hits bear a star; i = inactive; / = no result shown.

SMILES | KCNK3 block | KCNK9 block | hERG rescue | KCNQ1 act | KCNQ1 inh | KCNK9 inh conf | Kir21 sel | KCNK9 uninduced
Cc1ccc(C(C)C)c(OCCNCCc2ccccc2)c1 | i | i | -18 | i | i | i | 50%* | i
CCOC(=O)N1CCc2c(sc3c2c(=O)n(Cc2ccccc2)c(=O)n3Cc2cccc(C)c2)C1 | i | i | -6 | i | i | i | i | i
Cc1ccc(C2CC2c2n[nH]c(=S)n2-c2ccc(C)cc2)cc1 (centres undefined) | i | i | -8 | i | i | i | i | i
COc1cccc(-n2c(SCC(=O)Nc3cc(C)on3)nc3c([nH]c4ccccc43)c2=O)c1 | i | i | -10 | i | i | / | / | /
N#Cc1c(N)n(CCc2ccc(F)cc2)c2nc3ccccc3nc12 | i | i | -9 | i | i | / | / | /
Cc1[nH]n(-c2ccccc2)c(=O)c1/C=N/NC(=O)c1ccc(O)cc1O | i | i | -12 | i | i | / | / | /
COc1ccccc1N(C)S(=O)(=O)c1ccc(C(=O)NCc2ccccc2CN2CCCC2)cc1 | i | / | / | / | / | / | / | /
CCC(=O)Nc1cc(C(=O)OCc2ccc(C(=O)Oc3ccccc3)cc2)ccc1C | i | i | -5 | i | i | / | / | /
CCCCN(CC)C(=O)CSc1nc2n[nH]c(C)c2c(=N)n1-c1cccc(C)c1 | i | -9.2* | -3 | i | i | 34%* | i | i
COc1ccc(C(=O)c2cccc(C(=O)c3ccc(OC)c(C)c3)c2)cc1C | i | i | -10 | i | i | i | i | i
COc1ccccc1OCCSc1nnnn1-c1ccc(C)cc1 | i | i | -9 | i | i | i | i | i
O=[N+]([O-])c1cc(Cl)ccc1N1CCN(c2cccc(C(F)(F)F)c2)CC1 | i | -12* | -15 | i | i | 75%* | i | 51%*
CC(C)CCNC(=O)[C@H](CSCc1ccccc1)N1Cc2ccccc2C1=O | i | i | -9 | i | i | i | i | i
Fc1ccccc1Cc1noc(CN2CCN(C/C=C/c3ccccc3)CC2)n1 | i | i | -14 | i | i | i | i | i
CCc1ccc(NC(=O)COC(=O)/C(=C/c2ccccc2OC)c2ccccc2)cc1 | i | i | -7 | i | i | i | i | i
CN1CCN(C2CCCCC2NS(=O)(=O)c2ccccc2)CC1 (centres undefined) | i | i | -8 | i | i | / | / | /
O=C(Nc1ccc(F)cc1)N(Cc1cccs1)Cc1cc2cc3c(cc2[nH]c1=O)OCO3 | i | -11* | -7 | i | i | i | i | 42%*
Cc1ccc(/C=N/n2cnc3sc(C)c(C)c3c2=O)o1 | i | i | -9 | i | i | i | i | i
FC(F)(F)c1ccc(-c2nc(=S)[nH][nH]2)cc1 | i | i | -20 | i | i | i | i | i
CCOc1ccccc1C(=O)Nc1ccccc1-c1ccccc1 | i | -8.8* | -20 | i | i | 72%* | 38%* | 25%*

Screening results: PubChem, Johns Hopkins Ion Channel Center
